Measurements as given in ChEMBL document CHEMBL2093137, “WHO-TDR NTD Screening”.
Converted amounts (≈) assume the structure as drawn.

Legend:
[1] = system: Onchocerca ochengi; assay: WHO-TDR: Onchocerciasis; format: functional; set-up: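 at 12.5 µM on microfilariae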
Procedure, shortened: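 Percent inhibition and IC50 describe activity against microfilariae of Onchocerca ochengi or Onchocerca lienalis, used as animal-pathogen substitutes for the human parasite. The compounds tested made up a 10,000-member diverse library from Life Chemicals.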

[2] = system: Trypanosoma cruzi; assay: WHO-TDR: Chagas disease; format: functional, organism-based, Homo sapiens; conditions: MRC5
Procedure, shortened: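 Each IC50 reflects antiparasitic potency against intracellular amastigotes of Trypanosoma cruzi Tulahuen CL2 beta-galactosidase strain. These were cultured in MRC-5SV2 human lung fibroblasts and exposed to a 10,000-compound diverse Life Chemicals library screened according to published standard procedures with a reference drug as positive control.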

[3] = WHO-TDR: Cytotoxicity; format: toxicity, cell-based; conditions: human, MRC5 cells
[4] = system: Brugia malayi; assay: WHO-TDR: Lymphatic Filariasis; format: functional; set-up: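 tested at 10 µM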
Procedure, shortened: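 The screening set was a 10,000-compound diverse library from Life Chemicals, filtered for drug-likeness and for reactive groups. It was run against Brugia malayi microfilariae as whole organisms, using previously published standard procedures. Reference drugs acted as positive controls, and activity is reported both as percent inhibition and as IC50.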

[5] = system: Plasmodium falciparum K1; assay: WHO-TDR: Malaria; format: functional, organism-based, Homo sapiens; conditions: Erythrocyte
Procedure, shortened: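 Whole-organism screen of a 10,000-compound diverse library from Life Chemicals, filtered for drug-likeness and reactive groups, against intra-erythrocytic Plasmodium falciparum K1 strain in human red blood cells. The assay followed previously published standard procedures, with a reference drug as positive control. Antiplasmodial potency is reported as IC50.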

[6] = system: Leishmania infantum; assay: WHO-TDR: Leishmaniasis; format: functional, organism-based, Mus musculus; conditions: Macrophage
Procedure, shortened: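 Whole-organism screen of a 10,000-compound diverse library from Life Chemicals, filtered for drug-likeness and reactive groups, against intracellular amastigotes of Leishmania infantum MHOM/MA(BE)/67 in murine peritoneal macrophage host cells. The assay followed previously published standard procedures, with a reference drug as positive control. Antiparasitic potency is reported as IC50.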

[7] = system: Trypanosoma brucei brucei; assay: WHO-TDR: Human African Trypanosomiasis (HAT); format: functional, organism-based; conditions: Squib-427
Procedure, shortened: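 Whole-organism screen of a 10,000-compound diverse library from Life Chemicals, filtered for drug-likeness and reactive groups, against bloodstream forms of Trypanosoma brucei Squib 427 strain. The assay followed previously published standard procedures, with reference drugs as positive controls. Antiparasitic potency is reported as IC50.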

[8] = system: Schistosoma mansoni; assay: WHO-TDR: Schistosomiasis; format: functional; set-up: concentration or dose not given beside the values
Procedure, shortened: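 Percent inhibition and IC50 describe activity against whole Schistosoma mansoni worms of the Puerto Rican strain, tested as larvae and/or adults. The compounds screened were a diverse set of 10,000 from Life Chemicals, filtered for drug-likeness and reactive groups. Testing followed previously published standard procedures, with a reference drug as positive control.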

SMILES | % Inhibition [1] | IC50 [2] | IC50 [3] | % Inhibition [4] | IC50 [5] | IC50 [6] | IC50 [7] | % Inhibition [8]
Cc1cc(C(=O)Nc2nc(-c3cc4ccccc4o3)cs2)on1 | 100% | > 9.76 µg/mL | > 9.76 µg/mL | 20% | > 9.76 µg/mL | 3.16 µg/mL (≈ 9.71 µM) | > 9.76 µg/mL | 0%
COc1nn(C)cc1-c1nnc(SCC(=O)N2CCC(Cc3ccccc3)CC2)n1C | 100% | 3.01 µg/mL (≈ 6.84 µM) | 5.88 µg/mL (≈ 13.3 µM) | 0% | 3.65 µg/mL (≈ 8.28 µM) | 4.28 µg/mL (≈ 9.71 µM) | 0.428 µg/mL (≈ 0.971 µM) | 0%
Cc1ccccc1OCC(=O)NCCS(=O)(=O)N1CCN(Cc2ccccc2)CC1 | 100% | > 14 µg/mL | > 14 µg/mL | 20% | > 14 µg/mL | > 14 µg/mL | > 14 µg/mL | 83.3%
O=C(Cc1ccc(Cl)cc1)NCCS(=O)(=O)N1CCN(Cc2ccccc2)CC1 | 100% | > 14.2 µg/mL | > 14.2 µg/mL | 20% | > 14.2 µg/mL | > 14.2 µg/mL | > 14.2 µg/mL | 0%
O=C(Nc1ccc(OC(F)(F)F)cc1)c1csc(NS(=O)(=O)c2cccs2)n1 | 100% | > 13.5 µg/mL | > 13.5 µg/mL | 20% | > 13.5 µg/mL | > 13.5 µg/mL | > 13.5 µg/mL | 0%
O=C(NCCc1ccc(Cl)cc1)c1csc(NS(=O)(=O)c2ccccc2)n1 | 100% | > 12.7 µg/mL | > 12.7 µg/mL | 20% | > 12.7 µg/mL | > 12.7 µg/mL | > 12.7 µg/mL | 0%
CC1Cc2ccccc2N1C(=O)Cc1csc(NC(=O)c2ccc[nH]c2=O)n1 (stereo not drawn) | 50% | > 11.8 µg/mL | > 11.8 µg/mL | 20% | > 11.8 µg/mL | > 11.8 µg/mL | > 11.8 µg/mL | 100%
O=C(Cc1csc(NC(=O)c2ccc[nH]c2=O)n1)Nc1ccc(Cl)cc1 | 0% | > 11.7 µg/mL | > 11.7 µg/mL | 20% | > 11.7 µg/mL | 0.378 µg/mL (≈ 0.972 µM) | > 11.7 µg/mL | 0%
O=C(Cc1csc(NC(=O)c2ccc[nH]c2=O)n1)Nc1ccc2c(c1)OCCO2 | 0% | > 12.4 µg/mL | > 12.4 µg/mL | 20% | > 12.4 µg/mL | > 12.4 µg/mL | > 12.4 µg/mL | 100%
O=C(Cc1csc(NC(=O)c2ccc[nH]c2=O)n1)NCc1ccncc1 | 0% | > 11.1 µg/mL | > 11.1 µg/mL | 20% | > 11.1 µg/mL | > 11.1 µg/mL | > 11.1 µg/mL | 100%
O=C(Cc1csc(NC(=O)c2ccc(=O)[nH]c2)n1)NCc1cccs1 | 0% | > 11.2 µg/mL | > 11.2 µg/mL | 20% | > 11.2 µg/mL | > 11.2 µg/mL | > 11.2 µg/mL | 100%
CC(C)(C)n1ncc2c(=O)n(CCC(=O)NCc3ccccc3Cl)cnc21 | 0% | > 11.6 µg/mL | > 11.6 µg/mL | 20% | > 11.6 µg/mL | > 11.6 µg/mL | > 11.6 µg/mL | 100%
CC(C)(C)n1ncc2c(=O)n(CCC(=O)Nc3ccc4c(c3)OCO4)cnc21 | 0% | > 11.5 µg/mL | > 11.5 µg/mL | 20% | > 11.5 µg/mL | > 11.5 µg/mL | > 11.5 µg/mL | 100%
O=C(CCn1cnc2c(cnn2-c2ccccc2)c1=O)Nc1nccs1 | 0% | > 11 µg/mL | > 11 µg/mL | 20% | > 11 µg/mL | 3.56 µg/mL (≈ 9.71 µM) | > 11 µg/mL | 100%
CC1(C)Cc2cccc(OCCCS(=O)(=O)NCc3cccs3)c2O1 | 100% | > 11.4 µg/mL | > 11.4 µg/mL | 20% | > 11.4 µg/mL | > 11.4 µg/mL | > 11.4 µg/mL | 0%
CC1CC(C)CN(S(=O)(=O)CCCOc2ccc3c(c2)OCO3)C1 (stereo not drawn) | 0% | > 10.7 µg/mL | 4.25 µg/mL (≈ 11.9 µM) | 20% | > 10.7 µg/mL | > 10.7 µg/mL | > 10.7 µg/mL | 100%
